Results published in ChEMBL document CHEMBL2177098, “Synthesis and evaluation of novel ¹⁸F labeled 2-pyridinylbenzoxazole and 2-pyridinylbenzothiazole derivatives as ligands for positron emission tomography (PET) imaging of β-amyloid plaques” (J Med Chem, 2012).
pKi: −log10 of the molar value. Active and inactive are the calls of the source. The rule behind the calls is not given here.

Columns and labels:
[1] = Displacement of [125I]-IMPY from amyloid beta (1 to 42) fibrils after 2 hrs by gamma-counting analysis
How it was run: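 Competition binding with aggregated Aβ1-42 fibrils and [125I]IMPY (60000−100000 cpm/100 μL) in 0.05% BSA (1 mL total); inhibitors 10⁻⁴−10^−8.5 M in ethanol. Incubated 37 °C for 2 h, then GF/B vacuum filtration with PBS (0.02 M, pH 7.4) washes and γ counting. Three repeats; IC50 converted to Ki by Cheng−Prusoff.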

[2] = organism: Mus musculus; assay: Binding affinity to amyloid beta plaques in transgenic C57BL6 mouse cortex expressing APP Swedish mutant/PSEN1 at 370 KBq/100 ul after 1 hr by thioflavinS-staining method; conditions: tested as the 18F-labelled form
How it was run: (§1)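 Paraffin brain sections from 12-month-old Tg mice (C57BL6, APPswe/PSEN1) and age-matched controls, deparaffinized through xylene and graded ethanol, then PBS (0.2 M, pH 7.4) 30 min. Incubated with 18F tracer (370 KBq per 100 μL) 1 h at room temperature, washed in 40% EtOH, rinsed in water, then phosphor plate exposure 2 h. The same sections were afterwards stained with 0.125% thioflavin S in 10% EtOH for 3 min and washed in 40% EtOH.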

[3] = organism: Mus musculus; assay: Binding affinity to amyloid beta plaques in transgenic C57BL6 mouse hippocampus expressing APP Swedish mutant/PSEN1 at 370 KBq/100 ul after 1 hr by thioflavinS-staining method; format: tissue-based; conditions: tested as the 18F-labelled form; how it was run: as §1
[4] = organism: Mus musculus; assay: Binding affinity to amyloid beta plaques in transgenic C57BL6 mouse hippocampus expressing APP Swedish mutant/PSEN1 at 370 KBq/100 ul after 1 hr by autoradiographic analysis; format: tissue-based; conditions: tested as the 18F-labelled form; how it was run: as §1
[5] = organism: Mus musculus; assay: Binding affinity to amyloid beta plaques in transgenic C57BL6 mouse cortex expressing APP Swedish mutant/PSEN1 at 370 KBq/100 ul after 1 hr by autoradiographic analysis; conditions: tested as the 18F-labelled form; how it was run: as §1

| pKi [1] | Activity [2] | Activity [3] | Activity [4] | Activity [5] | Structure (SMILES) |
| --- | --- | --- | --- | --- | --- |
| 7.53 |  |  |  |  | CNc1ccc(-c2nc3ccc(OCCOCCF)cc3s2)cn1 |
| 8.24 | Active | Active | Active | Active | CN(C)c1ccc(-c2nc3ccc(OCCOCCOCCF)cc3s2)cn1 |
| 8.57 | Active | Active | Active | Active | CN(C)c1ccc(-c2nc3cc(OCCF)ccc3o2)cn1 |
| 6.99 |  |  |  |  | CNc1ccc(-c2nc3cc(OCCOCCF)ccc3o2)cn1 |
| 8.14 |  |  |  |  | CN(C)c1ccc(-c2nc3cc(OCCOCCF)ccc3o2)cn1 |
